Measurements from ChEMBL document CHEMBL1141538, “Carboxylic acid bioisosteres acylsulfonamides, acylsulfamides, and sulfonylureas as novel antagonists of the CXCR2 receptor” (Bioorg Med Chem Lett, 2008).
Values belong to the compound of their own block, whether it stands above or below them.

Tests used:
[1] = molecular target: T1, C-X-C chemokine receptor type 2 (Homo sapiens, UniProt P25025); test: Displacement of europium labeled-human IL8 from human cloned CXCR2 expressed in Sf9 membrane with Galphai3-beta-1-gamma-2 by DELFIA binding assay
T1 sequence (P25025 whole entry): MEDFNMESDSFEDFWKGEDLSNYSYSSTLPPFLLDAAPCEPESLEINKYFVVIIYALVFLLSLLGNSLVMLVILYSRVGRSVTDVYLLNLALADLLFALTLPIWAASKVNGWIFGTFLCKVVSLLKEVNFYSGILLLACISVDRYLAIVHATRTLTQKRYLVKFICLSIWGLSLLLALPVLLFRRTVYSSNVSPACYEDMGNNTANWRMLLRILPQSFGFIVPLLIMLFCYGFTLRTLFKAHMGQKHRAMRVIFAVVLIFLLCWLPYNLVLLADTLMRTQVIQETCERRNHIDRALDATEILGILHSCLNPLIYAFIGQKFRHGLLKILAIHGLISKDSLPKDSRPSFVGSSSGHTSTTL
Outline: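 Lysates (40 µg/mL) incubated in triplicate with 2 nM Eu-IL-8 and compound, 90 min at room temperature. Filtered and washed, enhancement solution added, time-resolved fluorescence read at 340/612 nm with 400 µs delay. Background defined with 200 nM unlabeled human IL-8. IC50 by four-parameter logistic fit.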

[2] = molecular target: T1, C-X-C chemokine receptor type 2; test: Antagonist activity at human cloned CXCR2 by calcium flux FLIPR assay; type: functional
Outline: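 Chem-1 cells carrying cloned human CXCR2 coupled to Gi/o, seeded at 5 × 10⁵ cells/mL and left to adhere overnight in DMEM without G-418. Loaded with half-strength Calcium 3 dye in HBSS/20 mM Hepes pH 7.4/2.5 mM probenecid, with compound in triplicate, 30 min at 37 °C then 30 min at room temperature. Stimulated with human IL-8 (4 nM solution added). Fluorescence 485/525 read every 2 s. IC50 from a four-parameter logistic fit.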

Cytochrome P450 1A2 = molecular target: T2, Cytochrome P450 1A2 (Homo sapiens, UniProt P05177); test: Inhibition of CYP1A2; type: ADME
T2 sequence (P05177 whole entry): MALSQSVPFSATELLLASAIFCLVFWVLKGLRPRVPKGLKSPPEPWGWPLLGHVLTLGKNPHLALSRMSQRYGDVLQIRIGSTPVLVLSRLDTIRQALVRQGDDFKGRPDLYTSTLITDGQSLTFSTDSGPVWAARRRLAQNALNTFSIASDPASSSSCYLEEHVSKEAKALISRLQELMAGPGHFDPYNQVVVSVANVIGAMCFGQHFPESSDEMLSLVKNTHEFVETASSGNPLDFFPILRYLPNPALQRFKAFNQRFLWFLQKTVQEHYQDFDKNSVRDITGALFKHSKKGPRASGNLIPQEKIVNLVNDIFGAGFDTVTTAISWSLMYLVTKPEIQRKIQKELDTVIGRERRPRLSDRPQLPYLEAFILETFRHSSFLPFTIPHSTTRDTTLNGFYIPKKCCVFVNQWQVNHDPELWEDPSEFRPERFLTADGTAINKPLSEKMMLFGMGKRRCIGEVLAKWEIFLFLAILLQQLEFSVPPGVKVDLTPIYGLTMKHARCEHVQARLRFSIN

Cytochrome P450 2C9 = Cytochrome P450 2C9 (Homo sapiens, UniProt P11712); test: Inhibition of CYP2C9; type: ADME
Cytochrome P450 3A4 = Cytochrome P450 3A4 (Homo sapiens, UniProt P08684); test: Inhibition of CYP3A4; type: ADME
Cytochrome P450 2C19 = Cytochrome P450 2C19 (Homo sapiens, UniProt P33261); test: Inhibition of CYP2C19; type: ADME
Cytochrome P450 2D6 = Cytochrome P450 2D6 (Homo sapiens, UniProt P10635); test: Inhibition of CYP2D6; type: ADME
[3] = Stability in rat liver microsomes after 10 mins; type: ADME, Microsome; conditions: read-out: Stability
[4] = Stability in human liver microsomes after 10 mins; type: ADME, Microsome; conditions: read-out: Stability
[5] = Plasma protein binding in rat; type: ADME, cell-free; conditions: read-out: PPB
[6] = Half life in iv dosed rat; type: ADME, organism-based; conditions: in vivo
[7] = Clearance in iv dosed rat; type: ADME, organism-based; conditions: in vivo
[8] = Oral bioavailability in rat; type: ADME, organism-based; conditions: in vivo
Rattus norvegicus [9] = test: Reduction of hyperoxia-induced neutrophil accumulation in newborn rat at 10 mg/kg, ip after 7 days; type: functional; parameters: scale not given: the % may be the effect or the level left; conditions: route intraperitoneal
Rattus norvegicus [10] = test: Reduction of hyperoxia-induced neutrophil accumulation in newborn rat at 10 mg/kg, ip after 7 days; parameters: scale not given: the % may be the effect or the level left; conditions: route intraperitoneal

Cytochrome P450 2D6, sequence (P10635 whole entry): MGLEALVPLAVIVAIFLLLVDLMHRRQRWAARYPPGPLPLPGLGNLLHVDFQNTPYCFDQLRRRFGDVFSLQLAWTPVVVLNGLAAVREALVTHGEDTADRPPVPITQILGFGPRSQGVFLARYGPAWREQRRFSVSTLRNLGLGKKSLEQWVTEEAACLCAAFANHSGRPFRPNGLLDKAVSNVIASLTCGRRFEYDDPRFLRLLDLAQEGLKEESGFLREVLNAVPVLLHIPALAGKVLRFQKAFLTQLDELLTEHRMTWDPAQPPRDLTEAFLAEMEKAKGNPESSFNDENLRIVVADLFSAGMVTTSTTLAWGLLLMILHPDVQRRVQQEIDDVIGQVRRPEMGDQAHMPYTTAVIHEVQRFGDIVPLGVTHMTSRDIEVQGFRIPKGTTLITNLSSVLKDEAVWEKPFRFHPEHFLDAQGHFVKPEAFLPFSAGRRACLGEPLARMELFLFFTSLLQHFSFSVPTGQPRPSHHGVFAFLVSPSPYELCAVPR
Cytochrome P450 2C9, sequence (P11712 whole entry): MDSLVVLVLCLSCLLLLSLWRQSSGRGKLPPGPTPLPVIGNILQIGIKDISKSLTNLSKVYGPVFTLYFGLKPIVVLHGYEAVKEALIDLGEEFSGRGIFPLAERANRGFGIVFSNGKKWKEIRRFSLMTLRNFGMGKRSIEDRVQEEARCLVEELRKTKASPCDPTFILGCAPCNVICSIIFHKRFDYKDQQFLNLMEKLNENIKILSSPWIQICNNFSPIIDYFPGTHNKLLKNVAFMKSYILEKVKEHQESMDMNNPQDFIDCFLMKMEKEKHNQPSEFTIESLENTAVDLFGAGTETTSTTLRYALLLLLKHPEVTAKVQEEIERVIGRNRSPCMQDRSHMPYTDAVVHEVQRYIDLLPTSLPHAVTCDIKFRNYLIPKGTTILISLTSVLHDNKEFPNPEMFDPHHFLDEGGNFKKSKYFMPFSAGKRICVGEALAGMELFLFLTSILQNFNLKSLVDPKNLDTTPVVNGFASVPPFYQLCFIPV
Cytochrome P450 2C19, sequence (P33261 whole entry): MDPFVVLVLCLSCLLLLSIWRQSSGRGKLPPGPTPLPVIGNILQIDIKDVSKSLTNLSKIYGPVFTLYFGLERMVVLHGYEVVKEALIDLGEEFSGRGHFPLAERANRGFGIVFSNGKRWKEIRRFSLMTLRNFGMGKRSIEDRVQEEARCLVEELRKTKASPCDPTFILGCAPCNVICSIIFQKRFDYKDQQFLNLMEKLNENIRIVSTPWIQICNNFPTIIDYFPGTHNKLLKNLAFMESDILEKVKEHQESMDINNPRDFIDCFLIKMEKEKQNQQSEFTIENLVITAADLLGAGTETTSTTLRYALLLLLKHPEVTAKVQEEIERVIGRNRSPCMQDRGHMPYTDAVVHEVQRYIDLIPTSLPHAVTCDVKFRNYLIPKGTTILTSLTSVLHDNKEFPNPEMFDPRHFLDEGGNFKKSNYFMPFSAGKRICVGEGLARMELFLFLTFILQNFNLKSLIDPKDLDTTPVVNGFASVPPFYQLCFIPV
Cytochrome P450 3A4, sequence (P08684 whole entry): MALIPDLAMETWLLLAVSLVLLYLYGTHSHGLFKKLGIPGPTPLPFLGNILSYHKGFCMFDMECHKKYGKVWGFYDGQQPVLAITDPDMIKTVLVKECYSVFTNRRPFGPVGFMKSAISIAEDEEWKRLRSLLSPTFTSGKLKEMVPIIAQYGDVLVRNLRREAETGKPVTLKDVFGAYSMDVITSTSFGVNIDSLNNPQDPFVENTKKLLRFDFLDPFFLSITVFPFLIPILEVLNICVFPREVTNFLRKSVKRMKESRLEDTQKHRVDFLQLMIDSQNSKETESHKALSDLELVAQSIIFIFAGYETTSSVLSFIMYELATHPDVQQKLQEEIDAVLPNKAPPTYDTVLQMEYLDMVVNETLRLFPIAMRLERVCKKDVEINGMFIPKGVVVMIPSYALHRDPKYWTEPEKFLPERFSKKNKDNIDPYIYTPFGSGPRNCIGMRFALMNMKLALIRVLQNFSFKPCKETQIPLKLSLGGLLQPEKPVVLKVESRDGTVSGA

Structure (SMILES): Cc1cc2[nH]c(-c3ccc(F)cc3)c(CCCC(=O)NS(C)(=O)=O)c2cc1C#N
- IC50 [1]: 19 nM

Structure (SMILES): N#Cc1ccc2[nH]c(-c3ccc(F)cc3)c(CCCC(=O)NS(=O)(=O)N3CCOCC3)c2c1
- IC50 [1]: 150 nM

Structure (SMILES): CN(C(=O)CCCc1c(-c2ccc(F)cc2)[nH]c2ccc(C#N)cc12)S(C)(=O)=O
- IC50 [1]: > 2000 nM

Structure (SMILES): CNS(=O)(=O)NC(=O)CCCc1c(-c2ccc(F)cc2)[nH]c2ccc(C#N)cc12
- IC50 [1]: 120 nM
- IC50 [2]: 14 nM

Structure (SMILES): COc1cc2[nH]c(-c3ccc(F)cc3)c(CCCC(=O)NS(C)(=O)=O)c2cc1C#N
- IC50 [1]: 160 nM

Structure (SMILES): CN(C)S(=O)(=O)NC(=O)CCCc1c(-c2ccc(F)cc2)[nH]c2ccc(C#N)cc12
- IC50 (Cytochrome P450 1A2): > 5000 nM
- IC50 [1]: 50 nM
- IC50 [2]: 5 nM
- IC50 (Cytochrome P450 2C9): 1320 nM
- IC50 (Cytochrome P450 3A4): > 5000 nM
- IC50 (Cytochrome P450 2C19): > 5000 nM
- IC50 (Cytochrome P450 2D6): > 5000 nM
- remaining at 10 min [3]: 100%
- remaining at 10 min [4]: 76.8%
- fraction unbound [5]: < 0.01
- half-life [6]: 2.7 h
- clearance [7]: 3.8 mL/min/kg
- bioavailability [8]: 107%
- Activity (Rattus norvegicus [9]): 50%
- Activity (Rattus norvegicus [10]): 50%

Structure (SMILES): COCCNS(=O)(=O)NC(=O)CCCc1c(-c2ccc(F)cc2)[nH]c2ccc(C#N)cc12
- IC50 [1]: 260 nM

Structure (SMILES): CS(=O)(=O)NC(=O)CCCc1c(-c2ccc(F)cc2)[nH]c2ccc(Br)cc12
- IC50 [1]: 170 nM

Structure (SMILES): Cc1cc2[nH]c(-c3ccc(F)cc3)c(CCCC(=O)NS(=O)(=O)N(C)C)c2cc1C#N
- IC50 [1]: 24 nM

Structure (SMILES): N#Cc1ccc2[nH]c(-c3ccc(F)cc3)c(CCCC(=O)NS(N)(=O)=O)c2c1
- IC50 [1]: 66 nM

Structure (SMILES): N#Cc1ccc2[nH]c(-c3ccc(F)cc3)c(CCCC(=O)NS(=O)(=O)Nc3ccccc3)c2c1
- IC50 [1]: 880 nM

Structure (SMILES): CCCCNS(=O)(=O)NC(=O)CCCc1c(-c2ccc(F)cc2)[nH]c2ccc(C#N)cc12
- IC50 [1]: 1100 nM

Structure (SMILES): N#Cc1ccc2[nH]c(-c3ccc(F)cc3)c(CCNC(=O)NS(=O)(=O)c3ccccc3Cl)c2c1
- IC50 [1]: 400 nM

Structure (SMILES): N#Cc1ccc2[nH]c(-c3ccc(F)cc3)c(CCCC(=O)NS(=O)(=O)Cc3ccccc3)c2c1
- IC50 [1]: 1400 nM

Structure (SMILES): CCS(=O)(=O)NC(=O)CCCc1c(-c2ccc(F)cc2)[nH]c2ccc(C#N)cc12
- IC50 [1]: 64 nM

Further compounds by falling IC50 [1], results first:

- IC50 [1]: 1300 nM
Structure (SMILES): CCCS(=O)(=O)NC(=O)CCCc1c(-c2ccc(F)cc2)[nH]c2ccc(C#N)cc12

- IC50 [1]: 1100 nM
Structure (SMILES): CCN(CC)S(=O)(=O)NC(=O)CCCc1c(-c2ccc(F)cc2)[nH]c2ccc(C#N)cc12

- IC50 [1]: 640 nM
Structure (SMILES): CS(=O)(=O)NC(=O)NCCc1c(-c2ccc(F)cc2)[nH]c2ccc(C#N)cc12

- IC50 [1]: 520 nM
Structure (SMILES): N#Cc1ccc2[nH]c(-c3ccc(F)cc3)c(CCNC(=O)NS(=O)(=O)c3ccc(F)cc3)c2c1

- IC50 [1]: 260 nM
Structure (SMILES): N#Cc1ccc2[nH]c(-c3ccc(F)cc3)c(CCCC(=O)NS(=O)(=O)c3ccccc3)c2c1

- IC50 [1]: 250 nM
- IC50 [2]: 90 nM
Structure (SMILES): CS(=O)(=O)NC(=O)NCCc1c(-c2ccc(F)cc2)[nH]c2ccc(Br)cc12

- IC50 [1]: 220 nM
Structure (SMILES): CC(C)S(=O)(=O)NC(=O)CCCc1c(-c2ccc(F)cc2)[nH]c2ccc(C#N)cc12

- IC50 [1]: 140 nM
Structure (SMILES): N#Cc1ccc2[nH]c(-c3ccc(F)cc3)c(CCNC(=O)NS(=O)(=O)c3ccccc3)c2c1

- IC50 [1]: 120 nM
- IC50 [2]: 4 nM
Structure (SMILES): O=C(NCCc1c(-c2ccc(F)cc2)[nH]c2ccc(Br)cc12)NS(=O)(=O)c1ccccc1

- IC50 [1]: 87 nM
- IC50 [2]: 70 nM
Structure (SMILES): N#Cc1ccc2[nH]c(-c3ccc(F)cc3)c(CCCC(=O)NS(=O)(=O)C(F)(F)F)c2c1

- IC50 [1]: 72 nM
- IC50 [2]: 32 nM
Structure (SMILES): CS(=O)(=O)NC(=O)CCCc1c(-c2ccc(F)cc2)[nH]c2ccc(C#N)cc12

- IC50 [1]: 57 nM
Structure (SMILES): COc1cc2[nH]c(-c3ccc(F)cc3)c(CCCC(=O)NS(=O)(=O)N(C)C)c2cc1C#N
